# Experimental data taken from ChEMBL document CHEMBL1140384, “Synthesis and structure-activity relationships of suramin-derived P2Y11 receptor antagonists with nanomolar potency” (J Med Chem, 2005).
# Assays:
# [1] = target: T1, P2X purinoceptor 3 (Rattus norvegicus, UniProt P49654); test: Inhibitory concentration against rat P2X purinoceptor 3 expressed in Xenopus laevis oocytes; assay type: functional, cell-based, Oocyte
# T1 sequence (P49654 whole entry): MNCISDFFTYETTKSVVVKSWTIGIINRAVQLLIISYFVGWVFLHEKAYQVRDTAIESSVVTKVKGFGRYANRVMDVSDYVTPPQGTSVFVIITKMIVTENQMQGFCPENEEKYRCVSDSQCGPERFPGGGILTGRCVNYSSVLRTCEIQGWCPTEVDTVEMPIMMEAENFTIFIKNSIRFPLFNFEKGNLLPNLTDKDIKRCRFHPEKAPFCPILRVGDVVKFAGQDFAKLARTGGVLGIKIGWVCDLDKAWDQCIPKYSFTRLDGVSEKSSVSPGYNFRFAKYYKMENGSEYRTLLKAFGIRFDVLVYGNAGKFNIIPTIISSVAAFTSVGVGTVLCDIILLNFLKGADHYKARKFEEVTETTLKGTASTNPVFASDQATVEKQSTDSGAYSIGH
# Method in brief: (§1)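 Two-electrode voltage clamp on Xenopus laevis oocytes expressing recombinant rat or human P2X subtypes, recording receptor-mediated currents. IC50 values came from nonlinear least-squares Hill fits to pooled concentration-inhibition data; mean ± SEM from at least three experiments.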
# [2] = target: P2Y purinoceptor 1 (Homo sapiens, UniProt P47900); test: Inhibitory concentration against P2Y purinoceptor 1 expressed in 1321N1 astrocytoma Cells; (n=3)
# P2Y purinoceptor 1, sequence (P47900 whole entry): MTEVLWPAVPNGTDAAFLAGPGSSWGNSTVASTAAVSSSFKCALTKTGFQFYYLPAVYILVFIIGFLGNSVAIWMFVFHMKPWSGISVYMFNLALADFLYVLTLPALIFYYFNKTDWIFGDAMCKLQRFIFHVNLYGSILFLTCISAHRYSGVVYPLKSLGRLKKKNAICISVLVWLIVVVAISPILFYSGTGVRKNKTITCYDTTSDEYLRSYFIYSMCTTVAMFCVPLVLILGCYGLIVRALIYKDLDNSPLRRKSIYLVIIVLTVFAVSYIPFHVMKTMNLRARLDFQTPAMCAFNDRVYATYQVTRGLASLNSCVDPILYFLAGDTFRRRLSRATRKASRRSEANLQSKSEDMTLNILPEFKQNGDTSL
# [3] = target: T2, P2Y purinoceptor 11 (Homo sapiens, UniProt Q96G91); test: Inhibitory concentration against P2Y11 receptor expressed in 1321N1 astrocytoma Cells; (n=7)
# T2 sequence (Q96G91 whole entry): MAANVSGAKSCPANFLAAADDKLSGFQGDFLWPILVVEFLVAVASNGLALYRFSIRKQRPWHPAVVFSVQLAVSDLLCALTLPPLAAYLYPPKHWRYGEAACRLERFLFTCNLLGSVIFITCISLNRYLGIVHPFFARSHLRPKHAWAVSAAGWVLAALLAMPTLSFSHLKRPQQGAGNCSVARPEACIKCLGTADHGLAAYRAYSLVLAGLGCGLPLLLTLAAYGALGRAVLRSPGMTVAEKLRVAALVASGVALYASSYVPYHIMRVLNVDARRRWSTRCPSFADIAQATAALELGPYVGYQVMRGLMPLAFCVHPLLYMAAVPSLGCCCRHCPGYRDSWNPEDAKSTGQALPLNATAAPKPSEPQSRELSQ
# Method in brief: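 Human P2Y11 stably expressed in 1321N1 astrocytoma cells (G418 selection), loaded with Oregon Green 488 BAPTA-1/AM (3 µM, 60 min, 25 °C) in Krebs-HEPES. Compound preincubated 30 min at 37 °C before injection of 1 µM ATPγS. Ca2+ fluorescence read at ex 485/em 520 nm for 30 s. IC50 from concentration-inhibition curves; independent experiments each run in triplicate.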
# [4] = target: T3, P2X purinoceptor 7 (Rattus norvegicus, UniProt Q64663); test: Inhibitory concentration against rat P2X purinoceptor 7 expressed in Xenopus laevis oocytes; assay type: functional, cell-based, Oocyte; method in brief: as §1
# T3 sequence (Q64663 whole entry): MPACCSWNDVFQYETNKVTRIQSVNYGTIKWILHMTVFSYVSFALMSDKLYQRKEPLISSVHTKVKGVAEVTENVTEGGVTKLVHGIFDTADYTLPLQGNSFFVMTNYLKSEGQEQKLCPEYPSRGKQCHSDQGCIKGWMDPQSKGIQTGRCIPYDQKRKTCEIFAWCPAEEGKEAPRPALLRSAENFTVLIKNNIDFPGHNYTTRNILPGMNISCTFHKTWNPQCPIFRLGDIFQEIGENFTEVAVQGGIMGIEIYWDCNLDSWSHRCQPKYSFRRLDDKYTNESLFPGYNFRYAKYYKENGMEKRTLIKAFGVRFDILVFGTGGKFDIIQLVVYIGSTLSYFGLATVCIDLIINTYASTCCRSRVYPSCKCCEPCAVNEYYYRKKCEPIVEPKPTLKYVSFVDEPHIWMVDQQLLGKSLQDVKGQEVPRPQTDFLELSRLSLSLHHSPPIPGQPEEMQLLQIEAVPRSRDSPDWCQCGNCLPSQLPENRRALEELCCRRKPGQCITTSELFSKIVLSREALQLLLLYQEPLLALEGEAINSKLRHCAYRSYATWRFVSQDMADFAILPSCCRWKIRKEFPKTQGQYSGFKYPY
# [5] = target: T4, P2X purinoceptor 1 (Homo sapiens, UniProt P51575); test: Inhibitory concentration against human P2X purinoceptor 1 expressed in Xenopus laevis oocytes; assay type: functional, cell-based, Oocyte; method in brief: as §1
# T4 sequence (P51575 whole entry): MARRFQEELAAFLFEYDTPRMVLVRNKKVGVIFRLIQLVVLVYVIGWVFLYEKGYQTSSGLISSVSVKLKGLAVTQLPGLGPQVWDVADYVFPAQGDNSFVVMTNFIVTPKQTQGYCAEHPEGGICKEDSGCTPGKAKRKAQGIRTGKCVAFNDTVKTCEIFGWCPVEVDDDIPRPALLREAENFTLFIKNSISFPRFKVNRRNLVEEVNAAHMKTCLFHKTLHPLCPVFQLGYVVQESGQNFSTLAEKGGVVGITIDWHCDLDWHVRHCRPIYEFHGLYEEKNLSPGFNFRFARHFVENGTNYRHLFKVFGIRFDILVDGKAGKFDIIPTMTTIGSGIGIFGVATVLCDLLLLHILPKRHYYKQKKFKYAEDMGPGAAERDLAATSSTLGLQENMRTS
smiles,measurement,setting,value
O=C(Nc1cccc(C(=O)Nc2cc(C(=O)Nc3ccc(S(=O)(=O)O)c4cc(S(=O)(=O)O)cc(S(=O)(=O)O)c34)ccc2F)c1)Nc1cccc(C(=O)Nc2cc(C(=O)Nc3ccc(S(=O)(=O)O)c4cc(S(=O)(=O)O)cc(S(=O)(=O)O)c34)ccc2F)c1,IC50,[1],0.776 µM
same,IC50,[2],1820 µM
same,IC50,[3],0.457 µM
same,IC50,[4],> 3.16 µM
same,IC50,[5],0.0631 µM
